Experimental data from ChEMBL document CHEMBL3779805, “Orally bioavailable pyridine and pyrimidine-based Factor XIa inhibitors: Discovery of the methyl N-phenyl carbamate P2 prime group” (Bioorg Med Chem, 2016).
pKi: −log10 of the molar value.

Columns and labels:
[1] = tested on: Plasma; assay: Anticoagulant activity in human plasma assessed as concentration required for 50% increase in activated partial thromboplastin time by automated coagulation analyzer; type: functional
How it was run: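 aPTT clotting assay in pooled normal human plasma on an automated coagulation analyzer with commercial reagents. EC1.5x is the inhibitor plasma concentration giving a 50% increase in clotting time over the no-inhibitor control.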

[2] = biological target: Coagulation factor XI (Homo sapiens, UniProt P03951)
Sequence of Coagulation factor XI (P03951 19-387 limits assumed): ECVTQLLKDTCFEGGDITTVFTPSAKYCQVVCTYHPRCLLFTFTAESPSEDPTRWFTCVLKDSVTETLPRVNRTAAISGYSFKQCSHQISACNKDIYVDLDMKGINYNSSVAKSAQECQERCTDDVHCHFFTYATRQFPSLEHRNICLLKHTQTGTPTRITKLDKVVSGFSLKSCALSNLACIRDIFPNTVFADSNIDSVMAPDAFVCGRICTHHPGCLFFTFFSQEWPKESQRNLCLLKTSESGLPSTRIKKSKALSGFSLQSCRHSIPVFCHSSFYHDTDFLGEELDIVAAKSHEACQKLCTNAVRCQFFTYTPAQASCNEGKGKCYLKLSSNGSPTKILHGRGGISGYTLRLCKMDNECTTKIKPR
Sequence of Coagulation factor XI (P03951 388-625 limits assumed): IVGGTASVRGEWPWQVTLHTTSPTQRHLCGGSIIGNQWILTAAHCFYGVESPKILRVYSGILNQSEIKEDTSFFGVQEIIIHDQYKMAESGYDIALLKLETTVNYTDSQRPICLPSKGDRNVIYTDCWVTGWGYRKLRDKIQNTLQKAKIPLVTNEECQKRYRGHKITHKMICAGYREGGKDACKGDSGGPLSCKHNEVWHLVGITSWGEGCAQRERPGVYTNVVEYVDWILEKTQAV

[3] = AUC in beagle dog plasma at 0.2 mg/kg, iv and 0.2 mg/kg, po by LC-MS/MS method; type: ADME, organism-based, Canis lupus familiaris
How it was run: (§1)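 Dogs dosed iv and po in N-in-1 (cassette) format. The same vehicle was used for both routes: 70% water, 10% ethanol, 10% dimethylacetamide, 10% polypropylene glycol.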

[4] = tested on: Canis familiaris; assay: Clearance in beagle dog plasma at 0.2 mg/kg, iv and 0.2 mg/kg, po administered in cassette format by LC-MS/MS method; type: ADME, organism-based, Canis lupus familiaris; conditions: in vivo; how it was run: as §1
[5] = Oral bioavailability in beagle dog plasma at 0.2 mg/kg by LC-MS/MS method; type: ADME, organism-based, Canis lupus familiaris; how it was run: as §1

Compound	EC1.5 [1] [µM]	pKi [2]	further results
COC(=O)Nc1ccc(-c2cccc([C@H](Cc3ccccc3)NC(=O)[C@H]3CC[C@H](CN)CC3)c2)cc1	13	7.77	
NC[C@H]1CC[C@H](C(=O)NC(Cc2ccccc2)c2cc(-c3ccc4c(O)n[nH]c4c3)ccn2)CC1 (mixture of isomers)		7.01	
COC(=O)Nc1ccc(-c2cc([C@H](Cc3ccccc3)NC(=O)[C@H]3CC[C@H](CN)CC3)ccn2)cc1	0.9	8.10	
NC[C@H]1CC[C@H](C(=O)NC(Cc2ccccc2)c2cc(-c3cccc(C(=O)O)c3)ccn2)CC1 (mixture of isomers)		6.69	
NC[C@H]1CC[C@H](C(=O)N[C@H](Cc2ccccc2)c2cc(-c3ccc4c(N)noc4c3)ccn2)CC1		8.50	
NC[C@H]1CC[C@H](C(=O)NC(Cc2ccccc2)c2cc(-c3ccc4[nH]nc(O)c4c3)ccn2)CC1 (mixture of isomers)	0.5	8.12	
NC[C@H]1CC[C@H](C(=O)NC(Cc2ccccc2)c2cc(-c3ccc4c(N)ncnc4c3)ccn2)CC1 (mixture of isomers)	2.8	8.00	
NC[C@H]1CC[C@H](C(=O)NC(Cc2ccccc2)c2cc(-c3ccc4cn[nH]c4c3)ccn2)CC1 (mixture of isomers)	>40	7.06	
Cn1[nH]c2ccc(-c3ccnc(C(Cc4ccccc4)NC(=O)[C@H]4CC[C@H](CN)CC4)c3)cc2c1=O (mixture of isomers)		6.96	
NC[C@H]1CC[C@H](C(=O)NC(Cc2ccccc2)c2cc(-c3ccc4c(N)nccc4c3)ccn2)CC1 (mixture of isomers)		6.84	
NC[C@H]1CC[C@H](C(=O)N[C@@H](Cc2ccccc2)c2cc(-c3ccc4c(N)noc4c3)ccn2)CC1	0.6	8.42	
NC[C@H]1CC[C@H](C(=O)NC(Cc2ccccc2)c2cc(-c3ccc(N)nc3)ccn2)CC1 (mixture of isomers)		7.62	
NC[C@H]1CC[C@H](C(=O)NC(Cc2ccccc2)c2cc(-c3ccc(N)cc3)ccn2)CC1 (mixture of isomers)	35	7.25	
NC[C@H]1CC[C@H](C(=O)N[C@@H](Cc2ccccc2)c2nc(-c3ccc4c(N)n[nH]c4c3)c(Cl)[nH]2)CC1	0.32		
NC[C@H]1CC[C@H](C(=O)NC(Cc2ccccc2)c2cc(-c3ccc(N)c(C(=O)O)c3)ccn2)CC1 (mixture of isomers)	0.8	8.28	
COC(=O)Nc1ccc(-c2cncc([C@H](Cc3ccccc3)NC(=O)[C@H]3CC[C@H](CN)CC3)c2)cc1	1.3	8.08	
COc1n[nH]c2ccc(-c3ccnc(C(Cc4ccccc4)NC(=O)[C@H]4CC[C@H](CN)CC4)c3)cc12 (mixture of isomers)	>40	7.06	
COC(=O)Nc1ccc(-c2ccnc(C(Cc3ccccc3)NC(=O)[C@H]3CC[C@H](CN)CC3)c2)cc1 (mixture of isomers)	3.7	7.92	
COC(=O)Nc1ccc(-c2c[nH]c([C@H](Cc3ccccc3)NC(=O)/C=C/c3cc(Cl)ccc3-n3cnnn3)n2)cc1	8.6		AUC [3]: 0.03 µM·h; clearance [4]: 21 mL/min/kg; bioavailability [5]: 10%
NC[C@H]1CC[C@H](C(=O)NC(Cc2ccccc2)c2cc(-c3ccc4[nH]ncc4c3)ccn2)CC1 (mixture of isomers)		7.21	
NC[C@H]1CC[C@H](C(=O)NC(Cc2ccccc2)c2cc(-c3ccc4c(N)noc4c3)ccn2)CC1 (mixture of isomers)		8.04	
NC[C@H]1CC[C@H](C(=O)NC(Cc2ccccc2)c2cc(-c3ccc4[nH]nc(N)c4c3)ccn2)CC1 (mixture of isomers)	26	7.28	
